ChEMBL document CHEMBL1135742, “Modification of the structure of a metallopeptide: synthesis and biological evaluation of (111)In-labeled DOTA-conjugated rhenium-cyclized alpha-MSH analogues” (J Med Chem, 2002)

Tests used:
Assay type in all cases: functional, organism-based
Mus musculus [1] = organism: Mus musculus; test: Uptake of [111In]-labeled compound in spleen at 2 hr pi in the absence of 10 mg NDP
Outline: (§1)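 C57 BL/6 female mice, 7–8 weeks old, inoculated s.c. in right flank with 1×10^6 B16/F1 melanoma cells. Used 9–10 days later at tumor weight ~500 mg. […] HPLC-purified 111In-DOTA peptide (neutral pH) given via tail vein, with or without […]. Killed 2 h pi. Tissues weighed and gamma-counted. Uptake expressed as % ID/g.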

Mus musculus [2] = organism: Mus musculus; test: Uptake of [111In]-labeled compound in blood at 2 hr pi in the presence of […]; outline: as §1
Mus musculus [3] = organism: Mus musculus; test: Uptake of [111In]-labeled compound in lung at 2 hr pi in the presence of […]; outline: as §1
Mus musculus [4] = organism: Mus musculus; test: Uptake of [111In]-labeled compound in tumor at 2 hr pi in the absence of […]; outline: as §1
Mus musculus [5] = organism: Mus musculus; test: Uptake of [111In]-labeled compound in pancreas at 2 hr pi in the absence of 10 mg NDP; outline: as §1
Mus musculus [6] = organism: Mus musculus; test: Uptake of [111In]-labeled compound in liver at 2 h pi in the absence of […]; outline: as §1
Mus musculus [7] = organism: Mus musculus; test: Uptake of [111In]-labeled compound in heart at 2 hr pi in the presence of […]; outline: as §1

DOTA-ReCCEHdFRWCRPV-NH2
ID/g (Mus musculus [1]): 0.27%
ID/g (Mus musculus [2]): 0.27%
ID/g (Mus musculus [3]): 0.44%
ID/g (Mus musculus [4]): 17.3%
ID/g (Mus musculus [5]): 0.08%
ID/g (Mus musculus [6]): 0.38%
ID/g (Mus musculus [7]): 0.33%
